15 compounds from ChEMBL document CHEMBL1124808, “The synthesis and antiallergy activity of 1-(aryloxy)-4-(4-arylpiperazinyl)-2-butanol derivatives” (1990) can be followed below.

What all share (assay type): functional
The test system of assay [1] is Rattus norvegicus. In words: Percent change in volume of foot edema of test compound to that of positive control was determined at a dose of 10 mg/kg in rat; -43/-77.
For assay [2], the system named is Rattus norvegicus. In words: Percent change in volume of foot edema of test compound to that of positive control was determined at a dose of 31.6 mg/kg in rat; -65/-78.
The test system of assay [3] is Rattus norvegicus. In words: Percent change in volume of foot edema of test compound to that of positive control was determined at a dose of 10 mg/kg in rat; -26/-62.
The subject of assay [4] is Rattus norvegicus. In words: Percent change in volume of foot edema of test compound to that of positive control was determined at a dose of 31.6 mg/kg in rat; -49/-78.
The subject of assay [5] is Rattus norvegicus. In words: Percent change in volume of foot edema of test compound to that of positive control was determined at a dose of 10 mg/kg in rat; +22/-73.
Assay [6] deals with Rattus norvegicus. In words: Percent change in volume of foot edema of test compound to that of positive control was determined at a dose of 31.6 mg/kg in rat; -79/-65.
For assay [7], the system named is Rattus norvegicus. In words: Percent change in volume of foot edema of test compound to that of positive control was determined at a dose of 31.6 mg/kg in rat; -85/-82.
For assay [8], the system named is Rattus norvegicus. In words: Percent change in volume of foot edema of test compound to that of positive control was determined at a dose of 10 mg/kg in rat; -50/-80.
Assay [9] concerns Rattus norvegicus. In words: Percent change in volume of foot edema of test compound to that of positive control was determined at a dose of 3.16 mg/kg in rat; -34/-79.
Assay [10] concerns Rattus norvegicus. In words: Percent change in volume of foot edema of test compound to that of positive control was determined at a dose of 31.6 mg/kg in rat; -65/-69.
The subject of assay [11] is Rattus norvegicus. In words: Percent change in volume of foot edema of test compound to that of positive control was determined at a dose of 10 mg/kg in rat; -29/-62.
Assay [12] deals with Rattus norvegicus. In words: Percent change in volume of foot edema of test compound to that of positive control was determined at a dose of 10 mg/kg in rat; -56/-69.
Assay [13] deals with Rattus norvegicus. In words: Percent change in volume of foot edema of test compound to that of positive control was determined at a dose of 31.6 mg/kg in rat; -82/69.
Assay [14] deals with Rattus norvegicus. In words: Percent change in volume of foot edema of test compound to that of positive control was determined at a dose of 3.16 mg/kg in rat; -9/-69.
The subject of assay [15] is Rattus norvegicus. In words: Percent change in volume of foot edema of test compound to that of positive control was determined at a dose of 10 mg/kg in rat; +3/-73.
Assay [16] has as its system Rattus norvegicus. In words: Percent change in volume of foot edema of test compound to that of positive control was determined at a dose of 31.6 mg/kg in rat; -69/-78.
Assay [17] relates to Rattus norvegicus. In words: Percent change in volume of foot edema of test compound to that of positive control was determined at a dose of 10 mg/kg in rat; -38/-69.
The subject of assay [18] is Rattus norvegicus. In words: Percent change in volume of foot edema of test compound to that of positive control was determined at a dose of 31.6 mg/kg in rat; -73/-68.
Assay [19] concerns Rattus norvegicus. In words: Percent change in volume of foot edema of test compound to that of positive control was determined at a dose of 3.16 mg/kg in rat; -13/-73.
Assay [20] concerns Rattus norvegicus. In words: Percent change in volume of foot edema of test compound to that of positive control was determined at a dose of 31.6 mg/kg in rat; -30/-81.
For assay [21], the system named is Rattus norvegicus. In words: Percent change in volume of foot edema of test compound to that of positive control was determined at a dose of 31.6 mg/kg in rat; +7/-47.
Assay [22] deals with Rattus norvegicus. In words: Percent change in volume of foot edema of test compound to that of positive control was determined at a dose of 10 mg/kg in rat; -53/-77.
Assay [23] has as its system Rattus norvegicus. In words: Percent change in volume of foot edema of test compound to that of positive control was determined at a dose of 31.6 mg/kg in rat; -88/-63.
Assay [24] deals with Rattus norvegicus. In words: Percent change in volume of foot edema of test compound to that of positive control was determined at a dose of 3.16 mg/kg in rat; -18/-77.
The subject of assay [25] is Rattus norvegicus. In words: Percent change in volume of foot edema of test compound to that of positive control was determined at a dose of 31.6 mg/kg in rat; -80/-83.
In assay [26] the test system is Rattus norvegicus. In words: Percent change in volume of foot edema of test compound to that of positive control was determined at a dose of 10 mg/kg in rat; -36/-65.
The test system of assay [27] is Rattus norvegicus. In words: Percent change in volume of foot edema of test compound to that of positive control was determined at a dose of 10 mg/kg in rat; -14/-62.
Assay [28] relates to Rattus norvegicus. In words: Percent change in volume of foot edema of test compound to that of positive control was determined at a dose of 31.6 mg/kg in rat; -69/-69.
In assay [29] the test system is Rattus norvegicus. In words: Percent change in volume of foot edema of test compound to that of positive control was determined at a dose of 31.6 mg/kg in rat; -67/-63.
For assay [30], the system named is Rattus norvegicus. In words: Percent change in volume of foot edema of test compound to that of positive control was determined at a dose of 10 mg/kg in rat; -34/-77.
The species named for the next assay is Cavia porcellus. In words: Dose that protects 50% of guinea pig from collapse was determined in guinea pig anaphylaxis assay. The following applies: read-out: PD50. The procedure, abridged:
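Guinea pigs dosed by gavage (10 mL/kg) with compound in 0.5% Tween 80/water; reference theophylline 100 mg/kg po. At 1–24 h, exposed in chamber to aerosolized 1% (w/v) egg albumin at 10 L air/min for up to 5 min; protected if no collapse within 5 min. PD50 by Litchfield and Wilcoxon.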

On to `OC(CCN1CCN(c2ccc(Cl)cc2)CC1)COc1ccccc1` (stereo unspecified), for which the PFA is -43 with Rattus norvegicus [1] and -65 with Rattus norvegicus [2].
In the case of `OC(CCN1CCN(c2ccccc2)CC1)COc1cccc(C(F)(F)F)c1` (stereo unspecified), the values for the PFA in the assay on Rattus norvegicus [3] and in the assay with Rattus norvegicus [4] were -26 and -49, respectively.
With `COc1ccccc1N1CCN(CCC(O)COc2ccccc2)CC1` (stereo unspecified), the figures for the PFA in the assay with Rattus norvegicus [5] and in the assay on Rattus norvegicus [6] were 22 and -79, respectively.
For the compound `Cc1ccc(N2CCN(CCC(O)COc3ccccc3)CC2)cc1` (stereo unspecified), the PFA is reported as -85 in the assay on Rattus norvegicus [7], -50 in the assay on Rattus norvegicus [8] and -34 with Rattus norvegicus [9].
Turning to `OC(CCN1CCN(c2ccccc2)CC1)COc1ccc(-c2ccccc2)cc1` (stereo unspecified), the results for the PFA with Rattus norvegicus [10] and in the assay on Rattus norvegicus [11] were -65 and -29, respectively.
On to `NC(=O)c1ccc(OCC(O)CCN2CCN(c3ccc(F)cc3)CC2)cc1` (stereo unspecified), for which the PFA is -56 in the assay on Rattus norvegicus [12], -82 with Rattus norvegicus [13] and -9 in the assay with Rattus norvegicus [14].
For `COc1cccc(N2CCN(CCC(O)COc3ccccc3)CC2)c1` (stereo unspecified), the results for the PFA in the assay on Rattus norvegicus [15] and with Rattus norvegicus [16] were 3 and -69, respectively.
Regarding `NC(=O)c1ccc(OCC(O)CCN2CCN(c3ccccn3)CC2)cc1` (stereo unspecified), the PFA was -38 in the assay with Rattus norvegicus [17], -73 with Rattus norvegicus [18] and -13 with Rattus norvegicus [19].
For `OC(CCN1CC=C(c2ccccc2)CC1)COc1ccccc1` (stereo unspecified), the PFA with Rattus norvegicus [20] is -30.
Turning to `OC(CCN1CCc2ccccc2C1)COc1ccccc1` (stereo unspecified), the PFA with Rattus norvegicus [21] is listed as 7.
With `OC(CCN1CCN(c2ccc(F)cc2)CC1)COc1ccccc1` (stereo unspecified), the PFA in the assay on Rattus norvegicus [22] is given as -53; in the assay with Rattus norvegicus [23], -88; in the assay with Rattus norvegicus [24], -18.
Take `CC(=O)c1ccc(N2CCN(CCC(O)COc3ccccc3)CC2)cc1` (stereo unspecified): the PFA in the assay on Rattus norvegicus [25] is -80; in the assay with Rattus norvegicus [26] it was -36.
`COc1ccccc1OCC(O)CCN1CCN(c2ccccc2)CC1` (stereo unspecified): the PFA in the assay with Rattus norvegicus [27] was -14; with Rattus norvegicus [28], -69.
For `COc1ccc(N2CCN(CCC(O)COc3ccccc3)CC2)cc1` (stereo unspecified), the PFA is reported as -67 in the assay on Rattus norvegicus [29] and -34 with Rattus norvegicus [30].
For `Cn1c(=O)c2nc[nH]c2n(C)c1=O.O` [THEOPHYLLINE], the ED50 in the assay filed under Cavia porcellus was determined as 75 mg/kg.
